# ChEMBL document CHEMBL1130214, “6-(alkylamino)-9-alkylpurines. A new class of potential antipsychotic agents” (1997)
# Legend:
# Rattus norvegicus [1] = test: Ability of intraperitoneally administered compound to antagonise apomorphine-induced aggression in male rats.; format: functional
# Procedure, shortened: (§1)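 Male rats were dosed ip or orally as solutions or fine dispersions in water or 0.5% methylcellulose. Apomorphine-induced fighting between paired animals was scored 1 h after dosing, and stereotyped behavior was noted. Five pairs were used per dose. ED50 is the dose that cut fighting time by 50%, estimated approximately from two or three bracketing doses, and has no standard error.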
# Rattus norvegicus [2] = test: Antagonists of apomorphine-induced aggression in male rats, administered perorally; format: functional; procedure, shortened: as §1
# Rattus norvegicus [3] = test: Inhibition of apomorphine-induced aggression in male rats after intraperitoneal administration of 25 mg/kg of compound; format: functional; conditions: ip
# Procedure, shortened: (§2)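 Male rats received a single screening dose, given in water or 0.5% methylcellulose as a solution or fine dispersion. Apomorphine-induced fighting in paired animals was observed starting 1 h after dosing, with five pairs per dose. The value is percent inhibition of fighting time at that dose. Stereotyped behavior was recorded during the fighting observation.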
# Rattus norvegicus [4] = test: Compounds were tested for their ability to antagonise apomorphine-induced aggression in male rats. compound was administered perorally.; format: functional; conditions: po; procedure, shortened: as §1
# Rattus norvegicus [5] = test: Inhibition of apomorphine-induced aggression in male rats after peroral administration of 25 mg/kg of compound; format: functional; conditions: route oral; procedure, shortened: as §2
# Rattus norvegicus [6] = test: Ability of intraperitoneally administered compound (25 mg/kg) to antagonise apomorphine-induced aggression in male rats; d indicates toxic at 25 mg/Kg; format: functional, organism-based
# [7] = Rattus norvegicus, ip, read-out: ED50
# [8] = Rattus norvegicus, po, read-out: ED50
SMILES,ED50 (Rattus norvegicus [1]; [7]),ED50 (Rattus norvegicus [2]; [8]),other results
CC(C1CC1)n1cnc2c(NC3CC3)ncnc21 (stereo in doubt; 60),–,–,ED50 (Rattus norvegicus [1]): 2 mg/kg; ED50 (Rattus norvegicus [2]): 9 mg/kg
CCN(c1ncnc2c1ncn2CC1CC1)C1CC1,20 mg/kg,–,–
CN(C)c1ncnc2c1ncn2Cc1ccccc1,15 mg/kg,52 mg/kg,–
c1nc(NC2CC2)c2ncn(C3CC3)c2n1,4.5 mg/kg,20 mg/kg,–
CN(C)c1ncnc2c1ncn2CC1CCCCC1,–,–,inhibition in vivo at 25 mg/kg (Rattus norvegicus [3]): 0%
COc1nc(NC2CC2)c2ncn(CC3CC3)c2n1,–,–,ED50 (Rattus norvegicus [4]): 3.7 mg/kg
CCN(C)c1ncnc2c1ncn2CC1CC1,12.5 mg/kg,–,–
FC(F)(F)c1nc(NC2CC2)c2ncn(CC3CC3)c2n1,0.9 mg/kg,2 mg/kg,–
CN(C)c1ncnc2c1ncn2Cc1cccc(Cl)c1,50 mg/kg,–,–
CN(C)c1ncnc2c1ncn2C,–,–,inhibition in vivo at 25 mg/kg (Rattus norvegicus [3]): 30%
CN(C)c1ncnc2c1ncn2Cc1cccc(C#N)c1,13 mg/kg,–,–
O=CN(c1ncnc2c1ncn2C1CC1)C1CC1,2.4 mg/kg,7.4 mg/kg,–
CN(C)c1ncnc2c1ncn2Cc1cccc(NC(=O)C(N)Cc2ccccc2)c1 (stereo not drawn),27 mg/kg,96 mg/kg,–
c1nc(NC2CC2)c2ncn(C3CCC3)c2n1,19 mg/kg,–,–
c1nc(NC2CCC2)c2ncn(CC3CC3)c2n1,–,–,inhibition in vivo at 25 mg/kg (Rattus norvegicus [3]): 0%
CC(C1CC1)n1cnc2c(NC3CC3)ncnc21 (stereo in doubt; 61),–,–,ED50 (Rattus norvegicus [1]): 12.5 mg/kg; ED50 (Rattus norvegicus [2]): >25 mg/kg
O=CN(c1ncnc2c1ncn2C1CCC1)C1CC1,20 mg/kg,–,inhibition in vivo at 25 mg/kg (Rattus norvegicus [5]): 0%
CN(C)c1ncnc2c1ncn2Cc1ccc(N)cc1,17 mg/kg,–,–
CCCn1cnc2c(N(C)C)ncnc21,14 mg/kg,15 mg/kg,–
CN(C)c1ncnc2c1ncn2Cc1ccccc1[N+](=O)[O-],–,–,inhibition in vivo at 25 mg/kg (Rattus norvegicus [3]): 0%
CCCn1cnc2c(NC3CC3)ncnc21,6 mg/kg,–,–
CCNc1ncnc2c1ncn2CC1CC1,22 mg/kg,–,–
O=CN(c1ncnc2c1ncn2CC1CCC1)C1CC1,7 mg/kg,–,–
CN(C)c1ncnc2c1ncn2Cc1cccc(N)c1,23 mg/kg,58 mg/kg,–

SMILES,ED50 (Rattus norvegicus [1]; [7]),ED50 (Rattus norvegicus [2]; [8]),other results
CN(c1ncnc2c1ncn2CC1CC1)C1CC1,7.5 mg/kg,35 mg/kg,–
CC(C)(C)Nc1ncnc2c1ncn2CC1CC1,–,–,inhibition in vivo at 25 mg/kg (Rattus norvegicus [3]): 0%
CN(C)c1ncnc2c1ncn2C1CCCCCC1,–,–,inhibition in vivo at 25 mg/kg (Rattus norvegicus [3]): 0%
c1nc(NC2CC2)c2ncn(CC3CC3)c2n1,4 mg/kg,12 mg/kg,–
c1nc(N2CCCCC2)c2ncn(CC3CC3)c2n1,–,–,inhibition in vivo at 25 mg/kg (Rattus norvegicus [3]): 28%
CN(C)c1ncnc2c1ncn2Cc1ccccc1F,37 mg/kg,–,–
c1nc(N2CCC2)c2ncn(CC3CC3)c2n1,–,–,inhibition in vivo at 25 mg/kg (Rattus norvegicus [3]): 30%
CC(C)N(C)c1ncnc2c1ncn2CC1CC1,–,–,inhibition in vivo at 25 mg/kg (Rattus norvegicus [3]): 32%
CCC(C)n1cnc2c(N(C)C)ncnc21 (stereo not drawn),14 mg/kg,–,–
CC(C)n1cnc2c(N(C)C)ncnc21,11 mg/kg,15 mg/kg,–
c1nc(NC2CC2)c2ncn(C3CCCC3)c2n1,–,–,ED50 (Rattus norvegicus [6]): Toxic
CC(=O)N(c1ncnc2c1ncn2C1CC1)C1CC1,–,–,inhibition in vivo at 25 mg/kg (Rattus norvegicus [3]): 22%
Nc1nc(NC2CC2)c2ncn(CC3CC3)c2n1,9 mg/kg,–,inhibition in vivo at 25 mg/kg (Rattus norvegicus [5]): 26%
CCC(C)n1cnc2c(NC3CC3)ncnc21 (stereo not drawn),13.5 mg/kg,–,–
CN(C)c1ncnc2c1ncn2C1CCCCC1,–,–,inhibition in vivo at 25 mg/kg (Rattus norvegicus [3]): 70%
CCCCn1cnc2c(N(C)C)ncnc21,10 mg/kg,–,–
CCNc1nc(NC2CC2)c2ncn(CC3CC3)c2n1,9 mg/kg,–,ED50 (Rattus norvegicus [4]): 11 mg/kg
CNc1ncnc2c1ncn2CC1CC1,12 mg/kg,–,inhibition in vivo at 25 mg/kg (Rattus norvegicus [5]): 38%
CCOc1nc(NC2CC2)c2ncn(CC3CC3)c2n1,0.8 mg/kg,4 mg/kg,–
CN(C)c1ncnc2c1ncn2Cc1ccc(O)cc1,–,–,inhibition in vivo at 25 mg/kg (Rattus norvegicus [3]): 0%
CCCCCn1cnc2c(N(C)C)ncnc21,–,–,inhibition in vivo at 25 mg/kg (Rattus norvegicus [3]): 0%
CC(C)Cn1cnc2c(N(C)C)ncnc21,5 mg/kg,22 mg/kg,–
CC(C)Cn1cnc2c(NC3CC3)ncnc21,10 mg/kg,–,inhibition in vivo at 25 mg/kg (Rattus norvegicus [5]): 0%
COc1ccc(Cn2cnc3c(N(C)C)ncnc32)cc1,58 mg/kg,–,–

SMILES,ED50 (Rattus norvegicus [1]; [7]),ED50 (Rattus norvegicus [2]; [8]),other results
Clc1nc(NC2CC2)c2ncn(CC3CC3)c2n1,2.5 mg/kg,4 mg/kg,–
CNc1nc(NC2CC2)c2ncn(CC3CC3)c2n1,3 mg/kg,12.5 mg/kg,–
CN(C)c1ncnc2c1ncn2C1CCC1,11 mg/kg,26 mg/kg,–
CSCn1cnc2c(NC3CC3)ncnc21,23 mg/kg,–,–
CC(C1CC1)n1cnc2c(N(C=O)C3CC3)ncnc21 (stereo not drawn),2.5 mg/kg,7.5 mg/kg,–
Nc1ncnc2c1ncn2CC1CC1,20 mg/kg,–,–
CCCCn1cnc2c(NC3CC3)ncnc21,18 mg/kg,–,–
CCn1cnc2c(N(C)C)ncnc21,15 mg/kg,–,–
CCCOc1nc(NC2CC2)c2ncn(CC3CC3)c2n1,2.5 mg/kg,2.5 mg/kg,–
CSc1nc(NC2CC2)c2ncn(CC3CC3)c2n1,5 mg/kg,–,–
c1ccc(Nc2ncnc3c2ncn3CC2CC2)cc1,–,–,inhibition in vivo at 25 mg/kg (Rattus norvegicus [3]): 0%
O=CN(c1ncnc2c1ncn2CC1CC1)C1CC1,8 mg/kg,30 mg/kg,–
CN(C)c1ncnc2c1ncn2C1CC1,9 mg/kg,25 mg/kg,–
CN(C)c1ncnc2c1ncn2CC1CC1,4.5 mg/kg,17 mg/kg,–
CCCNc1ncnc2c1ncn2CC1CC1,–,–,inhibition in vivo at 25 mg/kg (Rattus norvegicus [3]): 0%
CCN(CC)c1ncnc2c1ncn2CC1CC1,–,–,inhibition in vivo at 25 mg/kg (Rattus norvegicus [3]): 0%
c1nc(NC2CC2)c2ncn(CC3CCC3)c2n1,10 mg/kg,44 mg/kg,–
CC(C1CC1)n1cnc2c(NC3CC3)ncnc21 (stereo in doubt; 59),–,–,ED50 (Rattus norvegicus [1]): 4.5 mg/kg; ED50 (Rattus norvegicus [2]): 25 mg/kg
CC(C)n1cnc2c(NC3CC3)ncnc21,4 mg/kg,30 mg/kg,–
CN(C)c1ncnc2c1ncn2C1CCCC1,–,–,inhibition in vivo at 25 mg/kg (Rattus norvegicus [3]): 27%
CN(c1ncnc2c1ncn2C1CC1)C1CC1,4.5 mg/kg,12.5 mg/kg,–
CN(C)c1ncnc2c1ncn2CC1CCC1,8 mg/kg,–,–
c1nc(NC2CC2)c2ncn(CC3CCCC3)c2n1,15 mg/kg,–,–
c1nc(NCC2CC2)c2ncn(CC3CC3)c2n1,–,–,inhibition in vivo at 25 mg/kg (Rattus norvegicus [3]): 28%
